This note sets out measurements from ChEMBL document CHEMBL4825701, “New antiparasitic flexible triaryl diamidines, their prodrugs and aza analogues: Synthesis, in vitro and in vivo biological evaluation, and molecular modelling studies” (Eur J Med Chem, 2021).

pIC50: −log10 of the molar value. Active and inactive are the calls of the source. No cut-off for these calls is given here.

As usually defined, the pIC50 is the negative decadic logarithm of the IC50, by convention in mol/L. A word on the ΔTm: it is the shift of the melting midpoint relative to a reference.

In series [1] the test system is L6. The series can be described thus: Cytotoxicity against rat L6 cells by Alamar blue assay. Format: cell-based. Put shortly:
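L6 rat myoblasts were run by the same Alamar Blue protocol as the trypanosome assay. Seven 3-fold serial dilutions were incubated 72 h at 37 °C, 5% CO₂, followed by 2–4 h with dye.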
On the technique in general: Alamar Blue is a resazurin reagent that responds to reducing activity.

Series [2] in a line: Selectivity index, ratio of IC50 for cytotoxicity against rat L6 cells to IC50 for antitrypanosomal activity against Trypanosoma brucei rhodesiense STIB900. Format: toxicity, cell-based. The conditions noted are these: read-out: Selectivity Index. Put shortly: (§1)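 SI = IC50(L6)/IC50(parasite): K1 P. falciparum for the antiplasmodial index, T. b. rhodesiense STIB900 for the antitrypanosomal index. L6 rat myoblasts were run as in the trypanosome assay: MEM with 2-mercaptoethanol and 15% heat-inactivated horse serum, seven 3-fold serial dilutions, 72 h at 37 °C in 5% CO2.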

Series [3] concerns Trypanosoma brucei rhodesiense. The series can be described thus: Antitrypanosomal activity against Trypanosoma brucei rhodesiense STIB900 measured after 72 hrs by alamar blue dye based fluorimetry analysis. The format is functional, organism-based. The conditions noted are these: STIB900, 72 h.
Series [4] can be described thus: Selectivity index, ratio of IC50 for cytotoxicity against rat L6 cells to IC50 for antiplasmodial activity against chloroquine and pyrimethamine resistant Plasmodium falciparum K1 infected in human red blood cells. Format: toxicity, cell-based. The conditions noted are these: read-out: Selectivity Index. Put shortly:
as §1

The test system of series [5] is Poly(dA-dT)oligonucleotide.
The test system of series [6] is Plasmodium falciparum. The series can be described thus: Antiplasmodial activity against chloroquine and pyrimethamine resistant Plasmodium falciparum K1 infected in human erythrocytes assessed as reduction in [3H]hypoxanthine incorporation measured after 24 hrs by liquid scintillation counting method. The format is functional, organism-based.
Series [7] has as its system Trypanosoma brucei rhodesiense. As to the kind of experiment: Antitrypanosomal activity against bloodstream form of Trypanosoma brucei rhodesiense STIB900 infected in mouse assessed as reduction in parasitemia by measuring time taken to cure at 5 mg/kg, ip measured up to 60 days (reference value: 11 days). The format is functional. To be noted: time day <=60.
The test system of series [8] is Trypanosoma brucei rhodesiense. As to the kind of experiment: Antitrypanosomal activity against Trypanosoma brucei rhodesiense STIB900 infected in mouse assessed as reduction in parasitemia by measuring time taken to cure at 25 mg/kg, po measured up to 60 days (reference value: 11 days). Format: functional. To be noted: time day <=60.
The subject of series [9] is Poly(dA-dT)oligonucleotide. The series can be described thus: Binding affinity to poly (dA-dT) (unknown origin) by circular dichroism spectroscopy. Format: nucleic-acid assay. For orientation: CD spectra are sensitive to the conformation of chiral molecules.

For the compound `CO/N=C(\N)c1ccc(Oc2cccc(Oc3ccc(/C(N)=N\OC)cc3)n2)cc1`, the pIC50 in series [1] is 3.93; in [3], 4.58. Besides, the selectivity ratio in [2] is 4.5; in series [4], 12.3.

`N=C(N)c1ccc(Cc2ccc(Cc3ccc(C(=N)N)cc3)cc2)cc1`: in [5], the thermal shift (ΔTm) worked out at 1 °C. Further, the pIC50 was 7.64 in series [6], 4.71 in [1] and 7.14 in [3]. Moreover, the Time in series [7] amounted to 16.25 days. Moreover, the selectivity ratio in [2] stood at 269; in series [4], 970.

As for `CO/N=C(\N)c1ccc(-c2ccc(Oc3ccc(/C(N)=N\OC)cc3)nc2)cc1`, the pIC50 in series [1] was 4.04; in series [3], 4.84. Also, the selectivity ratio in [2] came to 6.3; in series [4], 9.7.

With `CO/N=C(\N)c1cccc(Cc2ccc(-c3ccc(/C(N)=N\OC)cc3)cc2)c1`, the pIC50 is less than 5.02 in series [6], 4.46 in [1] and 4.78 in series [3]. Besides, in series [8], the Time stood at 13 days. Further, the selectivity ratio in series [2] is 2.1; in [4] it was 3.7.

Regarding `N=C(N)c1ccc(Cc2ccc(Cc3ccc(C(=N)N)cc3)o2)cc1`, the shift in melting temperature (ΔTm) in series [5] is 2.25 °C. The pIC50 in series [1] was 4.60; in series [3], 7.57. In addition, in series [7], the Time came to 18.75 days. The results for the selectivity ratio in [2] and in series [4] were 930 and 1390, respectively.

Turning to `CO/N=C(\N)c1cccc(Cc2ccc(Cc3ccc(/C(N)=N\OC)cc3)cc2)c1`, the negative logarithm of the IC50 (pIC50) in series [6] is less than 5.02; in series [1], 4.49; in [3], 4.73. Further, the Time in series [8] was 9.2 days. The selectivity ratio in series [2] is 1.7; in [4], more than 3.4.

`CN(C)CCCC(=O)O/N=C(\N)c1ccc(Cc2ccc(-c3ccc(/C(N)=N\OC(=O)CCCN(C)C)cc3)cc2)cc1`: the negative-log IC50 (pIC50) is 6.74 in series [6], 5.96 in series [1] and 6.98 in series [3]. Besides, in series [8], the Time came to 7 days. Moreover, the selectivity ratio in series [2] worked out at 10.5; in [4] it was 6.

`CO/N=C(/N)c1ccc(Cc2ccc(Cc3ccc(/C(N)=N\OC)cc3)cc2)cc1`: the negative-log IC50 (pIC50) in [6] was less than 5.02; in series [1] it was 4.43; in series [3], 4.90. Moreover, the selectivity ratio in [4] is more than 3.9.

For the compound `N=C(N)c1ccc(Cc2ccc(Cc3cccc(C(=N)N)c3)cc2)cc1`, in series [5], the thermal shift (ΔTm) turned out to be 0.5 °C. For the same compound, the negative logarithm of the IC50 (pIC50) in series [1] was 4.55; in series [3], 7.82. Further, in [7], the Time came to 15.5 days. Besides, the selectivity ratio in series [2] amounted to 1890; in series [4], 1230.

`N=C(N)c1ccc(OCCCCCOc2ccc(C(=N)N)cc2)cc1` [PENTAMIDINE]: the Time in series [7] was found to be 20 days.

Turning to `N=C(N)c1ccc(Oc2cccc(Oc3ccc(C(=N)N)cc3)n2)cc1`, the ΔTm in [5] was determined as 1.25 °C. Moreover, the results for the negative logarithm of the IC50 (pIC50) in series [6], in series [1] and in series [3] were 6.49, 4.00 and 6.42, respectively. Further, the selectivity ratio in series [2] is 263; in series [4] it was 307.

Turning to `N=C(N)c1ccc(Oc2ccc(-c3ccc(C(=N)N)cc3)cn2)cc1`, in series [5], the shift in melting temperature (ΔTm) was found to be 17.8 °C. For the same compound, the negative-log IC50 (pIC50) in [1] is 5.68; in series [3], 7.96. In addition, the Time in [7] is more than 45.5 days. In addition, the values for the selectivity ratio in [2] and in series [4] were 191 and 525, respectively. For the same compound, the outcome in series [9] was inactive.

Turning to `N=C(N)c1ccc(Cc2ccc(-c3ccc(C(=N)N)cc3)nc2)cc1`, in [5], the ΔTm was 1 °C. For the same compound, the negative-log IC50 (pIC50) in series [6] is 7.95; in [1], 4.74; in series [3], 7.39. Moreover, in series [7], the Time was more than 60 days. Also, the selectivity ratio is 441 in series [2] and 1620 in series [4]. In series [9], the result was inactive.

Turning to `N=C(N)c1ccc(-c2ccc(-c3ccc(C(=N)N)cc3)o2)cc1` [FURAMIDINE], the Time in [7] is 24 days.

As for `N=C(N)c1ccc(Cc2ccc(-c3ccc(C(=N)N)cc3)cc2)cc1`, the ΔTm in series [5] amounted to 9 °C. Moreover, the pIC50 is 8.52 in [6], 5.40 in [1] and 7.14 in [3]. The Time in [7] stood at 22 days. In addition, the selectivity ratio in [2] is 54.8; in series [4], 1330.

Regarding `N=C(N)c1ccc(-c2ccc(Cc3cccc(C(=N)N)c3)cc2)cc1`, the ΔTm in [5] is 8.5 °C. In addition, the figures for the pIC50 in series [6], in series [1] and in series [3] were 7.51, 5.70 and 7.46, respectively. Moreover, in series [7], the Time is 22.75 days. The selectivity ratio in [2] came to 57.1; in series [4], 64.5.
